Experimental data: ChEMBL document CHEMBL1132246, “Cross-linking and sequence-specific alkylation of DNA by aziridinylquinones. 3. Effects of alkyl substituents” (1999)

What was measured:
[1] = tested on: BE; test: In vitro cytotoxicity against BE cell line; type: functional, Homo sapiens
Outline: (§1)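 Continuous-exposure MTT assay at 600 cells/well. HT29 (colon) and H460 (large-cell lung) express high DTD; H596 (lung) and BE (colon) lack detectable DTD activity. Absorbance was read at 540 and 640 nm after 5 days, and growth inhibition was plotted against concentration. Triplicates at each concentration, on at least two occasions.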

[2] = Rate of reduction by human BE cell extract; type: functional
Outline: (§2)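 Extract from 2 × 10⁷ BE cells in 2 mL PBS, sonicated and centrifuged to remove debris. Quinone at 100 µM in PBS with acetylated cytochrome c (100 µM) and NADPH (200 µM). Reduction was followed through cytochrome c reduction.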

[3] = target: NAD(P)H dehydrogenase [quinone] 1 (Homo sapiens) (UniProt P15559); test: Rate of reduction by human recombinant DTD; type: functional
Outline: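 Human recombinant DTD (specific activity 653 µmol/min/mg protein) with quinone at 50 µM in 50 mM Tris-HCl, pH 7.4. Reduction was followed through the coupled reduction of 70 µM cytochrome c.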

[4] = tested on: NCI-H596; test: In vitro cytotoxicity against H596 cell line; type: functional, Homo sapiens; outline: as §1
[5] = tested on: NCI-H460; test: In vitro cytotoxicity against H460 cell line; type: functional, Homo sapiens; outline: as §1
[6] = tested on: HT-29; test: In vitro cytotoxicity against HT-29 cell line; type: functional, Homo sapiens; outline: as §1
[7] = tested on: Nucleic Acid; test: Ability to produce interstrand cross-links in the plasmid DNA at 100 uM concentration; type: functional
Outline: (§3)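 Stocks were 10 mM in DMSO. DNA was ethanol-precipitated, denatured in 30% DMSO at 90 °C for 2 min and run on 0.8% agarose gels at 40 V for 16 h. Cross-linked versus single-stranded DNA was read by autoradiography.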

[8] = tested on: Nucleic Acid; test: Ability to produce interstrand cross-links in the plasmid DNA at 10 uM concentration; type: functional; outline: as §3
[9] = tested on: BE; test: Rate of reduction by human BE cell extract; Not Detected; type: functional, cell-based; outline: as §2

NAD(P)H dehydrogenase [quinone] 1 (Homo sapiens), sequence (P15559 whole entry): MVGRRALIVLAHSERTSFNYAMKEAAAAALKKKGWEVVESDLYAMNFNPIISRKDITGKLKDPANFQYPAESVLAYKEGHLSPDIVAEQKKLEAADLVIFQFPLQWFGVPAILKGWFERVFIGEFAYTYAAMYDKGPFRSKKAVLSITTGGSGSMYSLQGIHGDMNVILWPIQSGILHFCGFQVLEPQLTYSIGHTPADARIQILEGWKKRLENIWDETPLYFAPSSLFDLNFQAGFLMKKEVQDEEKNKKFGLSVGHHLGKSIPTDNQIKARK

SMILES	Cytotoxicity [1]	Rate of reduction [2]	Rate of reduction [3]	Cytotoxicity [4]	Cytotoxicity [5]	Cytotoxicity [6]	Activity [7]	Activity [8]	Rate of reduction [9]
CCCC1=C(N2CC2)C(=O)C(C)=C(N2CC2)C1=O	67 nM	3.4 nM/min/mg	7.9 µM/min/mg	228 nM	3.3 nM	5.5 nM	100%	58.4%	
CC1=C(N2CC2)C(=O)C(C(C)C)=C(N2CC2)C1=O	1300 nM	1.1 nM/min/mg	2.7 µM/min/mg	1230 nM	3.6 nM	33 nM	87.8%	28.1%	
CCC1=C(N2CC2)C(=O)C(C)=C(N2CC2)C1=O	84 nM	4 nM/min/mg	12.5 µM/min/mg	98.5 nM	1.6 nM	3.9 nM	100%	69%	
CC1=C(N2CC2)C(=O)C(C)=C(N2CC2)C1=O	25.9 nM	9.2 nM/min/mg	21 µM/min/mg	48.8 nM	0.77 nM	3.4 nM	100%	79.8%	
O=C1C=C(N2CC2)C(=O)C=C1N1CC1	10.2 nM	25.3 nM/min/mg	35.6 µM/min/mg	12.9 nM	4.6 nM	5.1 nM	100%	100%	
CCC1=C(N2CC2)C(=O)C(CC)=C(N2CC2)C1=O	290 nM	2.3 nM/min/mg	3 µM/min/mg	1160 nM	4.1 nM	21.8 nM	100%	60.9%	
CCCC1=C(N2CC2)C(=O)C(CCC)=C(N2CC2)C1=O	590 nM	1.7 nM/min/mg	1 µM/min/mg	1290 nM	20.1 nM	58.2 nM	95.6%	16.4%	
CC(C)C1=C(N2CC2)C(=O)C(C(C)C)=C(N2CC2)C1=O	3130 nM		0.22 µM/min/mg	2620 nM	170 nM	2740 nM	0%	0%	Not detected
